# Test results taken from ChEMBL document CHEMBL1138547, “Synthesis, biological evaluation and 2D-QSAR analysis of benzoxazoles as antimicrobial agents” (2009).
# Tests used:
# Format in all cases: functional
# Bacillus subtilis [1] = experiment: Antimicrobial activity against Bacillus subtilis ATCC 6633 after 24 hrs
# In short: (§1)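 MIC by twofold serial dilution in Mueller-Hinton broth (MHB); MHB also used to dilute the bacterial suspension. Wells held 10^3 cfu/ml bacteria after inoculation. Controls: 80% DMSO, 20% EtOH, methanol, DMSO, PBS, organism alone and medium alone. Triplicate in each run. MIC taken as the lowest concentration completely inhibiting macroscopic growth.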
# Pseudomonas aeruginosa = experiment: Antimicrobial activity against Pseudomonas aeruginosa ATCC […] after 24 hrs; in short: as §1
# Staphylococcus aureus [2] = experiment: Antimicrobial activity against Staphylococcus aureus ATCC 25923 after 24 hrs
# In short: (§2)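 Twofold serial broth dilution in Mueller-Hinton broth. MHB was used both to dilute the bacterial suspension and for the twofold compound dilutions, giving 10^3 cfu/ml bacteria per well after inoculation. Solvent, medium and organism-only wells served as controls. Each organism was run in triplicate.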
# Escherichia coli [3] = experiment: Antimicrobial activity against Escherichia coli ATCC 25922 after 24 hrs; in short: as §1
# Candida albicans [4] = experiment: Antimicrobial activity against multidrug-resistant Candida albicans isolates after 24 to 48 hrs
# In short: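 Yeast broth microdilution following CLSI M27-A, with Sabouraud dextrose medium noted for antifungal assays. Fresh cultures at McFarland 0.5 (10^6 cfu/ml) were diluted to 10^4 cfu/ml and inoculated into twofold compound dilutions. Trays were incubated at 35 °C in a humid chamber and read at 48 h, in triplicate. MIC was the lowest concentration giving complete macroscopic growth inhibition.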
# Bacillus subtilis [5] = experiment: Antimicrobial activity against ceftriazone-resistant Bacillus subtilis after 24 hrs; in short: as §2
# Candida albicans [6] = experiment: Antimicrobial activity against Candida albicans ATCC 10231 after 24 to 48 hrs
# In short: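 Twofold serial dilution following CLSI M27-A. Yeast suspension made at 10^4 cfu/ml by diluting a fresh culture at McFarland 0.5 (10^6 cfu/ml). Inoculated into the diluted compound, incubated at 35 °C in a humid chamber, read after 48 h. Triplicate in each run. MIC is the lowest concentration completely inhibiting macroscopic growth.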
# Klebsiella pneumoniae [7] = experiment: Antimicrobial activity against multidrug-resistant Klebsiella pneumoniae after 24 hrs; in short: as §2
# Klebsiella pneumoniae [8] = experiment: Antimicrobial activity against Klebsiella pneumoniae RSHM 574 after 24 hrs; in short: as §1
# Staphylococcus aureus [9] = experiment: Antimicrobial activity against multidrug-resistant Staphylococcus aureus after 24 hrs; in short: as §2
# Escherichia coli [10] = experiment: Antimicrobial activity against multidrug-resistant Escherichia coli after 24 hrs; in short: as §2
# [11] = Bacillus subtilis, ATCC 6633, 24 h
Compound,log(1/C) (Bacillus subtilis [1]),MIC (Bacillus subtilis [1]; [11]),MIC (Pseudomonas aeruginosa),"MIC (Staphylococcus aureus [2]; ATCC 25923, 24 h)","MIC (Escherichia coli [3]; ATCC 25922, 24 h)",MIC (Candida albicans [4]),MIC (Bacillus subtilis [5]),MIC (Candida albicans [6]),MIC (Klebsiella pneumoniae [7]),"MIC (Klebsiella pneumoniae [8]; RSHM 574, 24 h)",MIC (Staphylococcus aureus [9]),MIC (Escherichia coli [10]),MIC (Bacillus subtilis [1]),MIC (Staphylococcus aureus [2]),MIC (Escherichia coli [3]),MIC (Klebsiella pneumoniae [8])
Nc1ccc2nc(Cc3ccc(Cl)cc3)oc2c1,4.32,12.5 µg/mL,25 µg/mL,100 µg/mL,50 µg/mL,50 µg/mL,25 µg/mL,50 µg/mL,100 µg/mL,50 µg/mL,100 µg/mL,100 µg/mL,,,,
CC1(C)S[C@@H]2[C@H](NC(=O)[C@H](N)c3ccccc3)C(=O)N2[C@H]1C(=O)O.O.O.O [AMPICILLIN TRIHYDRATE],,0.25 µg/mL,4100 µg/mL,0.03 µg/mL,8 µg/mL,,8 µg/mL,,256 µg/mL,2 µg/mL,2 µg/mL,256 µg/mL,,,,
Cc1ccc2oc(-c3ccc(Cl)cc3Cl)nc2c1,4.046,25 µg/mL,,,,,,,,,,,,,,
Cc1ccc(-c2nc3cc(C)ccc3o2)c(C)c1,3.977,,,,,,,,,,,,,,,
Cc1ccc2nc(-c3ccc(Br)cc3)oc2c1,4.363,12.5 µg/mL,,,,,,,,,,,,,,
Cc1ccc(Cc2nc3cc([N+](=O)[O-])ccc3o2)cc1,3.73,50 µg/mL,50 µg/mL,50 µg/mL,50 µg/mL,25 µg/mL,50 µg/mL,50 µg/mL,50 µg/mL,50 µg/mL,50 µg/mL,50 µg/mL,,,,
Nc1ccc2nc(Cc3ccc(F)cc3)oc2c1,3.685,50 µg/mL,25 µg/mL,100 µg/mL,50 µg/mL,50 µg/mL,50 µg/mL,50 µg/mL,100 µg/mL,50 µg/mL,100 µg/mL,50 µg/mL,,,,
Nc1ccc2nc(-c3ccc(Br)cc3)oc2c1,4.063,25 µg/mL,50 µg/mL,100 µg/mL,50 µg/mL,50 µg/mL,25 µg/mL,100 µg/mL,100 µg/mL,50 µg/mL,100 µg/mL,50 µg/mL,,,,
COc1ccc(-c2nc3ccc(C)cc3o2)c(OC)c1,4.032,,,,,,,,,,,,,,,
CCc1ccc(-c2nc3ccc([N+](=O)[O-])cc3o2)cc1,3.73,50 µg/mL,50 µg/mL,100 µg/mL,50 µg/mL,100 µg/mL,25 µg/mL,50 µg/mL,100 µg/mL,50 µg/mL,100 µg/mL,100 µg/mL,,,,
Nc1ccc2oc(-c3ccccc3)nc2c1,4.226,12.5 µg/mL,50 µg/mL,100 µg/mL,50 µg/mL,50 µg/mL,50 µg/mL,100 µg/mL,100 µg/mL,50 µg/mL,100 µg/mL,50 µg/mL,,,,
Cc1ccc2nc(-c3ccccc3F)oc2c1,3.959,25 µg/mL,,,,,,,,,,,,,,
O=[N+]([O-])c1ccc2nc(Cc3ccc(F)cc3)oc2c1,4.338,12.5 µg/mL,50 µg/mL,100 µg/mL,50 µg/mL,50 µg/mL,100 µg/mL,100 µg/mL,100 µg/mL,50 µg/mL,100 µg/mL,50 µg/mL,,,,
Cc1ccc2nc(-c3ccccc3Cl)oc2c1,3.989,,,,,,,,,,,,,,,
Nc1ccc2nc(Cc3ccc(Br)cc3)oc2c1,4.084,25 µg/mL,50 µg/mL,100 µg/mL,50 µg/mL,100 µg/mL,50 µg/mL,50 µg/mL,100 µg/mL,50 µg/mL,100 µg/mL,100 µg/mL,,,,
O=[N+]([O-])c1ccc2nc(-c3ccc(F)cc3)oc2c1,3.713,50 µg/mL,50 µg/mL,100 µg/mL,50 µg/mL,100 µg/mL,25 µg/mL,50 µg/mL,100 µg/mL,50 µg/mL,100 µg/mL,100 µg/mL,,,,
Cc1ccc2oc(-c3ccc([N+](=O)[O-])cc3)nc2c1,4.609,6.25 µg/mL,,,,,,,,,,,,,,
CC1COc2c(N3CCN(C)CC3)c(F)cc3c(=O)c(C(=O)O)cn1c23 (stereo not drawn) [OFLOXACIN],,0.125 µg/mL,8 µg/mL,0.25 µg/mL,0.125 µg/mL,,32 µg/mL,,64 µg/mL,0.25 µg/mL,2 µg/mL,32 µg/mL,,,,
Cc1ccc2nc(-c3ccc(Cl)cc3)oc2c1,4.29,12.5 µg/mL,,,,,,,,,,,,,,
CCc1ccc(-c2nc3cc([N+](=O)[O-])ccc3o2)cc1,3.73,50 µg/mL,50 µg/mL,100 µg/mL,50 µg/mL,100 µg/mL,25 µg/mL,50 µg/mL,100 µg/mL,50 µg/mL,100 µg/mL,100 µg/mL,,,,

Compound,log(1/C) (Bacillus subtilis [1]),MIC (Bacillus subtilis [1]; [11]),MIC (Pseudomonas aeruginosa),"MIC (Staphylococcus aureus [2]; ATCC 25923, 24 h)","MIC (Escherichia coli [3]; ATCC 25922, 24 h)",MIC (Candida albicans [4]),MIC (Bacillus subtilis [5]),MIC (Candida albicans [6]),MIC (Klebsiella pneumoniae [7]),"MIC (Klebsiella pneumoniae [8]; RSHM 574, 24 h)",MIC (Staphylococcus aureus [9]),MIC (Escherichia coli [10]),MIC (Bacillus subtilis [1]),MIC (Staphylococcus aureus [2]),MIC (Escherichia coli [3]),MIC (Klebsiella pneumoniae [8])
Nc1ccc2nc(-c3ccc(F)cc3)oc2c1,3.659,50 µg/mL,50 µg/mL,100 µg/mL,50 µg/mL,50 µg/mL,50 µg/mL,50 µg/mL,100 µg/mL,50 µg/mL,100 µg/mL,100 µg/mL,,,,
Cc1ccc(-c2nc3ccc(C)cc3o2)c(C)c1,3.676,50 µg/mL,,,,,,,,,,,,,,
CCc1ccc(-c2nc3ccc(N)cc3o2)cc1,3.678,50 µg/mL,50 µg/mL,100 µg/mL,50 µg/mL,50 µg/mL,100 µg/mL,50 µg/mL,100 µg/mL,50 µg/mL,100 µg/mL,100 µg/mL,,,,
COc1ccccc1-c1nc2cc(C)ccc2o1,3.981,25 µg/mL,,,,,,,,,,,,,,
CCc1ccc(-c2nc3cc(N)ccc3o2)cc1,4.28,12.5 µg/mL,50 µg/mL,25 µg/mL,50 µg/mL,50 µg/mL,50 µg/mL,50 µg/mL,100 µg/mL,50 µg/mL,100 µg/mL,100 µg/mL,,,,
O=[N+]([O-])c1ccc2nc(-c3ccc(Br)cc3)oc2c1,4.407,12.5 µg/mL,50 µg/mL,100 µg/mL,50 µg/mL,50 µg/mL,50 µg/mL,100 µg/mL,100 µg/mL,50 µg/mL,400 µg/mL,25 µg/mL,,,,
CO[C@H]1/C=C/O[C@@]2(C)Oc3c(C)c(O)c4c(O)c(c(/C=N/N5CCN(C)CC5)c(O)c4c3C2=O)NC(=O)/C(C)=C\C=C\[C@H](C)[C@H](O)[C@@H](C)[C@@H](O)[C@@H](C)[C@H](OC(C)=O)[C@@H]1C [RIFAMPIN],,,32 µg/mL,0.5 µg/mL,8 µg/mL,,256 µg/mL,,256 µg/mL,16 µg/mL,8 µg/mL,64 µg/mL,,,,
Nc1ccc2oc(-c3ccc(F)cc3)nc2c1,3.96,25 µg/mL,50 µg/mL,50 µg/mL,50 µg/mL,50 µg/mL,50 µg/mL,50 µg/mL,100 µg/mL,50 µg/mL,100 µg/mL,100 µg/mL,,,,
Cc1ccc2oc(-c3ccccc3Cl)nc2c1,3.989,25 µg/mL,,,,,,,,,,,,,,
C[C@@H]1[C@H](O)[C@@H](C)/C=C/C=C/C=C/C=C/C=C/C=C/C=C/[C@H](O[C@@H]2O[C@H](C)[C@@H](O)[C@H](N)[C@@H]2O)C[C@@H]2O[C@](O)(C[C@@H](O)C[C@@H](O)[C@H](O)CC[C@@H](O)C[C@@H](O)CC(=O)O[C@H]1C)C[C@H](O)[C@H]2C(=O)O [AMPHOTERICIN B],,,,,,1 µg/mL,,1 µg/mL,,,,,,,,
Cc1ccc2oc(-c3ccccc3F)nc2c1,3.959,25 µg/mL,,,,,,,,,,,,,,
COc1ccccc1-c1nc2ccc(C)cc2o1,3.981,25 µg/mL,,,,,,,,,,,,,,
Cc1ccc2oc(-c3ccc(Br)cc3)nc2c1,4.363,12.5 µg/mL,,,,,,,,,,,,,,
Cc1ccc2oc(-c3ccccc3[N+](=O)[O-])nc2c1,4.007,25 µg/mL,,,,,,,,,,,,,,
COc1ccc(-c2nc3cc(C)ccc3o2)c(OC)c1,4.032,,,,,,,,,,,,,,,
OC(Cn1cncn1)(Cn1cncn1)c1ccc(F)cc1F [FLUCONAZOLE],,,,,,64 µg/mL,,1 µg/mL,,,,,,,,
Cc1ccc2nc(-c3ccc(Cl)cc3Cl)oc2c1,4.046,25 µg/mL,,,,,,,,,,,,,,
GENTAMICIN SULFATE,,,2 µg/mL,,,,512 µg/mL,,64 µg/mL,,1020 µg/mL,1 µg/mL,1 µg/mL,0.06 µg/mL,0.5 µg/mL,8 µg/mL
Cc1ccc2oc(-c3ccc(Cl)cc3)nc2c1,4.29,12.5 µg/mL,,,,,,,,,,,,,,
Cc1ccc2oc(-c3ccccc3)nc2c1,4.224,12.5 µg/mL,,,,,,,,,,,,,,
